Measured values: ChEMBL document CHEMBL1126084, “2-Acetylpyridine thiocarbonohydrazones. Potent inactivators of herpes simplex virus ribonucleotide reductase” (J Med Chem, 1992)

Legend:
Human alphaherpesvirus 1 [1] = assay: Inhibitory index against HSV-1 ribonucleotide reductase calculated as, [1+k inact/f+0.01] where f = 1-% inhibition/100).; assay type: functional
Method in brief: (§1)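 Index per eq 1 combines kinact and percent inhibition of initial velocity from reductase reactions ±5 μM inhibitor (unless otherwise indicated). 0.99 is subtracted from the calculated ratio, so a non-inhibiting, non-inactivating compound scores zero. HSV-1 and human enzymes were assayed under their respective conditions.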

[2] = biological target: T1, Ribonucleoside-diphosphate reductase RR1 (Homo sapiens) (UniProt P23921+Q7LG56+P31350); assay: Apparent enzyme activity measured as the ratio of HSV-1 and human enzyme inhibition induces; assay type: functional; settings: Human alphaherpesvirus 1
Method in brief: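 Apparent selectivity is the ratio of HSV-1 to human inhibition indices, each from eq 1 at 5 μM inhibitor or at the indicated concentration for each enzyme.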

[3] = biological target: T1, Ribonucleoside-diphosphate reductase RR1 (Homo sapiens); assay: Inactivation of human ribonucleotide reductase by the compound (5 uM) at rate constant K inact.; assay type: protein-complex assay
Method in brief: (§2)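 The ATP contributed about 3 μM iron, keeping inhibitors iron-complexed. Reactions ran ±5 μM inhibitor unless otherwise indicated. kinact (per hour, net over the control) and v0 came from iterative nonlinear least-squares fits of decelerating time courses.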

Human alphaherpesvirus 1 [4] = assay: Inhibition of HSV-1 ribonucleotide reductase by the compound (5 uM); assay type: functional
Method in brief: (§3)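 Partially purified HSV-1 ribonucleotide reductase, assayed by reduction of purified [14C]CDP in 200 mM Hepes Na+ pH 7.7, 10 mM dithiothreitol, 2 μM CDP (500 Ci/mol, 3–4 × Km), with and without 5 μM inhibitor unless otherwise indicated. First-order kinact (per hour) and v0 of decelerating product time courses come from iterative nonlinear least squares. kinact is the net increase over the uninhibited control, and % inhibition refers to v0.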

Human alphaherpesvirus 1 [5] = assay: Inactivation of HSV-1 ribonucleotide reductase by the compound (5 uM) at rate constant K inact.; assay type: functional; method in brief: as §3
[6] = biological target: T1, Ribonucleoside-diphosphate reductase RR1 (Homo sapiens); assay: Inhibitory index against human ribonucleotide reductase calculated as, [1+k inact/f+0.01] where f = 1-% inhibition/100).; assay type: protein-complex assay; method in brief: as §1
[7] = biological target: T1, Ribonucleoside-diphosphate reductase RR1 (Homo sapiens); assay: Inhibition of human ribonucleotide reductase by the compound (5 uM); assay type: protein-complex assay; method in brief: as §2
Human alphaherpesvirus 1 [8] = assay: Inactivation of HSV-1 ribonucleotide reductase at rate constant K inact; method in brief: as §3
Human alphaherpesvirus 1 [9] = assay: Inhibition of HSV-1 ribonucleotide reductase; parameters: concentration or dose not given beside the values; settings: concentration not given here; method in brief: as §3
[10] = biological target: T1, Ribonucleoside-diphosphate reductase RR1 (Homo sapiens); assay: Inhibition of human ribonucleotide reductase; assay type: protein-complex assay; parameters: concentration or dose not given beside the values; settings: concentration not given here; method in brief: as §2
[11] = pKa value of the compound; assay type: physicochemical
Method in brief: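 Protonation and anion-generation pKa values were determined spectrophotometrically.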

[12] = biological target: T1, Ribonucleoside-diphosphate reductase RR1 (Homo sapiens); assay: Inhibitory index against human ribonucleotide reductase; assay type: protein-complex assay; method in brief: as §1
[13] = biological target: T1, Ribonucleoside-diphosphate reductase RR1 (Homo sapiens); assay: Inactivation of human ribonucleotide reductase at rate constant K inact; assay type: protein-complex assay; method in brief: as §2
Human alphaherpesvirus 1 [14] = assay: Inhibitory index against HSV-1 ribonucleotide reductase; method in brief: as §1

Compound	Inhibitory index (Human alphaherpesvirus 1 [1])	Apparent selectivity (HSV-1/human inhibition index ratio) [2]	kinact [3]	Inhibition (Human alphaherpesvirus 1 [4])	kinact (Human alphaherpesvirus 1 [5])	Inhibitory index [6]	inhibition [7]	kinact (Human alphaherpesvirus 1 [8])	inhibition (Human alphaherpesvirus 1 [9])	inhibition [10]	pKa [11]	Inhibitory index [12]	kinact [13]	Inhibitory index (Human alphaherpesvirus 1 [14])
C/C(=N\N=C(/S)N/N=C(\S)Nc1cccnc1)c1ccccn1	11	15	0 h⁻¹	18%	9 h⁻¹	0.73	43%							
C/C(=N\N=C(/S)N/N=C(\S)Nc1cccc(Cl)c1Cl)c1ccccn1		160						49 h⁻¹	29%	30%	3.86	0.42	0 h⁻¹	68
C/C(=N\N=C(/S)N/N=C(\S)NCCN1CCOCC1)c1ccccn1	15	15	0.4 h⁻¹	24%	11 h⁻¹	1	31%							
C/C(=N\N=C(/S)NNC(=S)NC(=O)c1ccccc1)c1ccccn1	24	4.5	2 h⁻¹	38%	15 h⁻¹	5.4	54%							
C/C(=N\N=C(/S)N/N=C(\S)NC12CC3CC(CC(C3)C1)C2)c1ccccn1	27	24	0 h⁻¹	47%	14 h⁻¹	1.1	53%							
C/C(=N\N=C(/S)N/N=C(\S)Nc1ccccc1C)c1ccccn1	14	4.6	1 h⁻¹	27%	10 h⁻¹	3	51%							
C/C(=N\N=C(/S)N/N=C(\S)Nc1ccccc1)c1ccccn1	21	2.5	3 h⁻¹	7%	20 h⁻¹	8.5	59%							
C/C(=N\N=C(/S)N/N=C(\S)Nc1cccc(C)c1)c1ccccn1	26	23	0 h⁻¹	28%	19 h⁻¹	1.1	54%							
C/C(=N\N=C(/S)N/N=C(\S)Nc1ccncc1)c1ccccn1	17	3.8	0 h⁻¹	8%	16 h⁻¹	4.6	83%							
O=C(NNC(=S)N/N=C/c1ccccn1)Nc1ccccc1Cl		14						23 h⁻¹	14%	66%		1.9	0 h⁻¹	27
C/C(=N\N=C(/S)N/N=C(\S)Nc1ccccc1I)c1ccccn1		6.5						29 h⁻¹	18%	23%		5.4	4 h⁻¹	35
C/C(=N\N=C(/S)N/N=C(\S)Nc1ccc([N+](=O)[O-])cc1)c1ccccn1		9.1						33 h⁻¹	14%	56%		4.2	1.3 h⁻¹	38
C/C(=N\N=C(/S)N/N=C(\S)Nc1cc(Cl)ccc1Cl)c1ccccn1		240						55 h⁻¹	8%	20%		0.24	0 h⁻¹	59
COc1ccc(Cl)cc1/N=C(\S)N/N=C(\S)N/N=C(\C)c1ccccn1	78	66	1 h⁻¹	48%	41 h⁻¹	1.2	9%							
C/C(=N\N=C(/S)N/N=C(\S)Nc1ccccn1)c1ccccn1		33						28 h⁻¹	57%	67%		2	0 h⁻¹	65
C/C(=N\N=C(/S)N/N=C(\S)Nc1ccc(C#N)cc1)c1ccccn1		17						29 h⁻¹	0%	64%		1.7	0 h⁻¹	29
COc1c(Cl)cccc1/N=C(\S)N/N=C(\S)N/N=C(\C)c1ccccn1		26						25 h⁻¹	0%	50%		1	0 h⁻¹	25
C/N=C(\S)N/N=C(\S)N/N=C(\C)c1ccccn1		14						4 h⁻¹	17%	19%		0.35	0.1 h⁻¹	5
C/C(=N\N=C(/S)N/N=C(\S)NCCCN1CCOCC1)c1ccccn1	7	24	0 h⁻¹	12%	6.1 h⁻¹	0.29	23%							
C/C(=N\N=C(/S)N/N=C(\S)NC1CCCC1)c1ccccn1		1.3						12 h⁻¹	7%	64%		9.8	3 h⁻¹	13
CCOC(=O)NC(=S)N/N=C(\S)N/N=C(\C)c1ccccn1	7	1.8	2 h⁻¹	14%	6 h⁻¹	3.9	40%							
Cc1cccc(/C=N/N=C(\S)N/N=C(\S)Nc2ccccc2Cl)n1		15						16 h⁻¹	41%	65%		1.8	0 h⁻¹	27
C/C(=N\N=C(/S)N/N=C(\S)Nc1cc(Cl)c(Cl)cc1Cl)c1ccccn1		680						16 h⁻¹	22%	3%		0.03	0 h⁻¹	21
